ChEMBL document CHEMBL3286182, “4-aminoquinolone piperidine amides: noncovalent inhibitors of DprE1 with long residence time and potent antimycobacterial activity” (J Med Chem, 2014)
Values after ≈ are worked out from the molar mass of the structure shown. Active and inactive are the calls of the source. No cut-off for these calls is given here.

Columns and labels:
[1] = tested on: Mycolicibacterium smegmatis; assay: Binding affinity to Mycobacterium smegmatis recombinant DprE1 at 0.5 to 10000 nM up to 30 mins
[2] = tested on: Mycolicibacterium smegmatis; assay: Binding affinity to Mycobacterium smegmatis DprE1 Y321H mutant at 0.5 to 10000 nM up to 30 mins
[3] = tested on: Mycobacterium tuberculosis; assay: Antimycobacterial activity against Mycobacterium tuberculosis over expressing DprE1 after 5 days by standard microdilution method; type: functional; settings: 120 h
[4] = Inhibition of Mycobacterium smegmatis DprE1 Y321H mutant using farnesylphosphoryl-beta-D-ribofuranose as substrate assessed as conversion of amplex red to resorufin after 30 mins; parameters: species or system Mycolicibacterium smegmatis
Outline: (§1)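 Recombinant M. smegmatis DprE1 (thioredoxin-6His fusion), wild type or Y321H, 75 nM. Enzyme was preincubated 30 min in FAD assay mix: 50 mM glycylglycine pH 8.5, 200 mM potassium glutamate, 10 μM FAD, 0.002% Brij-35, 2% DMSO. Reaction was started with 300 μM farnesylphosphoryl-β-D-ribofuranose, 0.01 mg/mL HRP and 50 μM amplex red at 25 °C.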

[5] = Inhibition of Mycobacterium smegmatis recombinant DprE1 using farnesylphosphoryl-beta-D-ribofuranose as substrate assessed as conversion of amplex red to resorufin after 30 mins; parameters: species or system Mycolicibacterium smegmatis
Outline: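 Msm DprE1 (thioredoxin-6His fusion of Msm Rv3790) at 75 nM, preincubated 30 min with 10 μM FAD. Buffer: 50 mM glycylglycine pH 8.5, 200 mM potassium glutamate, 0.002% Brij-35, 2% DMSO, 25 °C. Started with 300 μM farnesylphosphoryl-β-D-ribofuranose, 0.01 mg/mL HRP and 50 μM Amplex Red.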

[6] = tested on: Mycobacterium tuberculosis; assay: Antimycobacterial activity against Mycobacterium tuberculosis H37Rv after 5 days by standard microdilution method; type: functional; settings: 120 h
[7] = tested on: Mycolicibacterium smegmatis; assay: Ratio of IC50 for Mycobacterium smegmatis DprE1 Y321H mutant to IC50 for Mycobacterium smegmatis recombinant wild type DprE1; outline: as §1

Cn1ncc(C(=O)N2[C@@H]3CC[C@H]2C[C@@H](Nc2cc(=O)[nH]c4ccc(F)cc24)C3)c1Cl
Activity [1]: Active
Activity [2]: Active
MIC [3]: 6.25 µM (≈ 2.69 µg/mL)
IC50 [4]: 550 nM
IC50 [5]: 30 nM
MIC [6]: 0.39 µM (≈ 0.168 µg/mL)
fold change (FC) [7]: 12
